The results in this text go back to ChEMBL document CHEMBL1146049, “Novel dual inhibitors of calpain and lipid peroxidation with enhanced cellular activity” (Bioorg Med Chem Lett, 2006).

Active and inactive are the calls of the source. The calls are words filed in the database; no cut-off is given here.

Experiment [1] deals with Chymotrypsinogen A (Bos taurus) (UniProt P00766). The experiment in a line: Inhibition of alpha chymotrypsin.
Experiment [2] in a line: Ratio of pIC50 (rat calpain/human calpain 1). A digest of the protocol:
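pRatio = −log(intracellular calpain IC50 / human calpain 1 IC50). The intracellular IC50 comes from glioma C6 cells, which were exposed to compound for 4 h in total, including 3 h with maitotoxin to induce calpain activation, with Suc-Leu-Tyr-AMC as substrate. The enzymatic IC50 comes from isolated human calpain 1 with the same substrate.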

For experiment [3], the target named is Calpain 1 (Homo sapiens, UniProt P07384). The experiment in a line: (§1) Inhibition of isolated human calpain1. Type of experiment: protein-complex assay. The essentials:
(§2)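 Isolated human calpain 1 enzyme assay with Suc-Leu-Tyr-AMC as substrate; IC50 determined.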

A short description of experiment [4]: Inhibition of maitotoxin induced intracellular calpain in glioma C6 cells. Type of experiment: functional, cell-based. To be noted: Rattus norvegicus. A digest of the protocol: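 Rat glioma C6 cells were exposed to compound for 4 h, the last 3 h with maitotoxin to activate calpain. Intracellular calpain activity was read as cleavage of the fluorogenic substrate Suc-Leu-Tyr-AMC. IC50 values are means of three experiments.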

Experiment [5] concerns the target T1, Caspase-3 (Homo sapiens) (UniProt P42574).
T1 sequence (whole entry): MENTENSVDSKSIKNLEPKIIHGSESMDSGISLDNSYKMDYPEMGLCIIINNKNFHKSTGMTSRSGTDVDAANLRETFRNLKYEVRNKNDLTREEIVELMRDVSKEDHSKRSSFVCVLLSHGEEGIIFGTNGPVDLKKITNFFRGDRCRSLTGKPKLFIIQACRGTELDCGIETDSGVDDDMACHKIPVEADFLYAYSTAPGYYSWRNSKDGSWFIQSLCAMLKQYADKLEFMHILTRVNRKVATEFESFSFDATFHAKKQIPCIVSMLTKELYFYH
The experiment in a line: Inhibition of caspase3.

Experiment [6] has as its target Cathepsin B (Homo sapiens) (UniProt P07858). The experiment is described as follows: Inhibition of cathepsinB.
Experiment [7] concerns Radical scavenging activity. The experiment in a line: Inhibition of ferrous induced lipid peroxidation in rat brain microsomes. Type of experiment: functional.
Experiment [8] addresses T2, Calpain 1 (Homo sapiens, UniProt P04632+P07384).
T2 sequence (P04632 whole entry): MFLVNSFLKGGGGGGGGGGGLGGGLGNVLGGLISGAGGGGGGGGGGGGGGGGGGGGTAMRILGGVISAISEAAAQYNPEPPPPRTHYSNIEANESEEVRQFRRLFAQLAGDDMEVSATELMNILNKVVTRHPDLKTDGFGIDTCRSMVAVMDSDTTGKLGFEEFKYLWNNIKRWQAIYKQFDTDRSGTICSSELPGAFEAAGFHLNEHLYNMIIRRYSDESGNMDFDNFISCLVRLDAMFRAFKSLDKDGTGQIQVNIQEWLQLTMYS
T2 sequence (P07384 whole entry): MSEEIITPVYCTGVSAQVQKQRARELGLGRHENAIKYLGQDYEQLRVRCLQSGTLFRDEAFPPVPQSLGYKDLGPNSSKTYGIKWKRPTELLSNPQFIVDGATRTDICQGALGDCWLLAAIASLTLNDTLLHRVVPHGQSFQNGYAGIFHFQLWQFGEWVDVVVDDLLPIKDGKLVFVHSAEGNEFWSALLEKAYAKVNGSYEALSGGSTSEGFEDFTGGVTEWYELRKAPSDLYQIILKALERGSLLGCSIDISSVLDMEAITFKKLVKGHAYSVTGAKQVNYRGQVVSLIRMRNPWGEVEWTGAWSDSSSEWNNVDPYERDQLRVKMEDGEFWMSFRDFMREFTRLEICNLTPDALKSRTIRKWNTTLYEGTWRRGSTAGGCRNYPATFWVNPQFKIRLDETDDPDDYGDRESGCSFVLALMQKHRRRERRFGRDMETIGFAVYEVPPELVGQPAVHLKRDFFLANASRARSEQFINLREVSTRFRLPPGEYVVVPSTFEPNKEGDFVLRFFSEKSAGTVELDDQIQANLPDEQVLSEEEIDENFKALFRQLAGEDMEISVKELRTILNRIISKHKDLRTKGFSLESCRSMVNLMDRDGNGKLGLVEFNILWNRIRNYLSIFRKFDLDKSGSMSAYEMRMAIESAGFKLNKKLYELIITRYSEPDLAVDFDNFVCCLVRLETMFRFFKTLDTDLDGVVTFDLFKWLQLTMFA
Described as §1. Type of experiment: protein-complex assay. The essentials:
as §2

Consider `CC(C)C[C@H](NC(=O)[C@@H](NC(=O)COc1ccc2c(c1)Nc1ccccc1S2)C(C)C)C(=O)N[C@H]1CCOC1O` (some centres not stated), for which the result in experiment [1] and in experiment [5] was inactive. The Negative log of IC50 ratio (cellular/enzyme) in experiment [2] stood at 1.88. The IC50 in experiment [3] was determined as 75.9 nM; in experiment [4] it was 1000 nM. Further, the result in experiment [6] was Active.
On to `CC(C)C[C@H](NC(=O)COc1ccc2c(c1)Nc1ccccc1S2)C(=O)N[C@@H](CC(C)C)C(=O)N[C@H]1CCOC1O` (stereo in doubt; 6d-08) [listing 1 of 2 here], for which the result in experiment [1] and in experiment [5] was inactive. Moreover, the Negative log of IC50 ratio (cellular/enzyme) in experiment [2] came to 2.24. For the same compound, the result in experiment [6] was Active.
Turning to `CC(C)C[C@H](NC(=O)COc1ccc2c(c1)Nc1ccccc1S2)C(=O)N[C@@H](CC(C)C)C(=O)N[C@H]1CCOC1O` (stereo in doubt; 6d-08) [listing 2 of 2 here], the IC50 in experiment [3] was 105 nM; in experiment [4], 600 nM.
Consider `CC(=O)OC1OCC[C@@H]1NC(=O)[C@H](CC(C)C)NC(=O)[C@H](CC(C)C)NC(=O)c1ccc2c(c1)Nc1ccccc1S2` (some centres not stated), for which the IC50 in experiment [3] amounted to 905 nM; in experiment [4], 1700 nM; in experiment [7], 2310 nM.
For `CC(C)C[C@H](NC(=O)CNC(=O)COc1ccc2c(c1)Nc1ccccc1S2)C(=O)N[C@H]1CCOC1O` (some centres not stated), the outcome in experiment [1] and in experiment [5] was inactive. The Negative log of IC50 ratio (cellular/enzyme) in experiment [2] was -0.9. For the same compound, the IC50 in experiment [3] is 8 nM; in experiment [4], 63000 nM. The result in experiment [6] was Active.
For the compound `CC(C)C[C@H](NC(=O)COc1ccc2c(c1)Nc1ccccc1S2)C(=O)N[C@@H](CC(C)C)C(=O)N[C@H]1CCOC1O` (stereo in doubt; 6d), the figures for the IC50 in experiment [8] and in experiment [7] were 105 nM and 333 nM, respectively.
Regarding `CCC[C@H](NC(=O)COc1ccc2c(c1)Nc1ccccc1S2)C(=O)N[C@@H](CC(C)C)C(=O)N[C@H]1CCOC1O` (some centres not stated), the result in experiment [1] and in experiment [5] was inactive. Further, in experiment [2], the Negative log of IC50 ratio (cellular/enzyme) worked out at 2.4. Moreover, the IC50 in experiment [3] was 151 nM; in experiment [4], 600 nM. The result in experiment [6] was Active.
Consider `CC(C)C[C@H](NC(=O)Cc1ccc2c(c1)Nc1ccccc1S2)C(=O)N[C@@H](CC(C)C)C(=O)N[C@H]1CCOC1O` (some centres not stated), for which the half-maximal inhibitory concentration (IC50) in experiment [3] came out at 55.4 nM; in experiment [4], 2500 nM; in experiment [7], 966 nM.
Turning to `CC[C@H](NC(=O)COc1ccc2c(c1)Nc1ccccc1S2)C(=O)N[C@@H](CC(C)C)C(=O)N[C@H]1CCOC1O` (some centres not stated), the result in experiment [1] and in experiment [5] was inactive. In addition, the Negative log of IC50 ratio (cellular/enzyme) in experiment [2] came to 2.05. Besides, the IC50 in experiment [3] came out at 88.6 nM; in experiment [4], 800 nM. Also, the result in experiment [6] was Active.
Regarding `CC(C)C[C@H](NC(=O)[C@H](CO)NC(=O)COc1ccc2c(c1)Nc1ccccc1S2)C(=O)N[C@H]1CCOC1O` (some centres not stated), the outcome in experiment [1] and in experiment [5] was inactive. In addition, in experiment [2], the Negative log of IC50 ratio (cellular/enzyme) came to 1.21. The half-inhibitory concentration (IC50) turned out to be 48.7 nM in experiment [3] and 3000 nM in experiment [4]. Besides, in experiment [6], the result was Active.
In the case of `CC(C)C[C@H](NC(=O)C(C)(C)NC(=O)COc1ccc2c(c1)Nc1ccccc1S2)C(=O)N[C@H]1CCOC1O` (some centres not stated), the result in experiment [1] and in experiment [5] was inactive. Besides, the Negative log of IC50 ratio (cellular/enzyme) in experiment [2] is 0.66. The results for the half-inhibitory concentration (IC50) in experiment [3] and in experiment [4] were 138 nM and 30000 nM, respectively. In addition, in experiment [6], the result was Active.
With `CC(C)C[C@H](NC(=O)[C@H](NC(=O)COc1ccc2c(c1)Nc1ccccc1S2)C(C)C)C(=O)N[C@H]1CCOC1O` (some centres not stated), the outcome in experiment [1] and in experiment [5] was inactive. Besides, the Negative log of IC50 ratio (cellular/enzyme) in experiment [2] came to 1.54. Also, the IC50 was 553 nM in experiment [3] and 16000 nM in experiment [4]. In addition, the result in experiment [6] was Active.
As for `CC(C)C[C@H](NC(=O)c1ccc2c(c1)Nc1ccccc1S2)C(=O)N[C@@H](CC(C)C)C(=O)N[C@H]1CCOC1O` (some centres not stated), the values for the IC50 in experiment [3], in experiment [4] and in experiment [7] were 85.5 nM, 1800 nM and 1100 nM, respectively.
Take `CC(C)C[C@H](NC(=O)CCc1ccc2c(c1)Nc1ccccc1S2)C(=O)N[C@@H](CC(C)C)C(=O)N[C@H]1CCOC1O` (some centres not stated): the values for the IC50 in experiment [3], in experiment [4] and in experiment [7] were 150 nM, 10000 nM and 3300 nM, respectively.
For `CC(C)C[C@H](NC(=O)[C@@H](NC(=O)COc1ccc2c(c1)Nc1ccccc1S2)c1ccccc1)C(=O)N[C@H]1CCOC1O` (some centres not stated), the outcome in experiment [1] and in experiment [5] was inactive. The Negative log of IC50 ratio (cellular/enzyme) in experiment [2] worked out at 1.65. In addition, the IC50 amounted to 222 nM in experiment [3] and 5000 nM in experiment [4]. Besides, in experiment [6], the outcome was Active.
For the compound `CC(C)C[C@H](NC(=O)[C@@H](NC(=O)COc1ccc2c(c1)Nc1ccccc1S2)[C@H](C)O)C(=O)N[C@H]1CCOC1O` (some centres not stated), the result in experiment [1] and in experiment [5] was inactive. Further, in experiment [2], the Negative log of IC50 ratio (cellular/enzyme) stood at 1.28. Moreover, the IC50 in experiment [3] worked out at 38 nM; in experiment [4] it was 2000 nM. In experiment [6], the outcome was Active.
As for `CC(C)C[C@H](NC(=O)[C@@H](NC(=O)COc1ccc2c(c1)Nc1ccccc1S2)C(C)(C)C)C(=O)N[C@H]1CCOC1O` (some centres not stated), the result in experiment [1] and in experiment [5] was inactive. For the same compound, in experiment [2], the Negative log of IC50 ratio (cellular/enzyme) was 1.95. Besides, the IC50 in experiment [3] stood at 354 nM; in experiment [4] it was 4000 nM. Besides, in experiment [6], the outcome was Active.
For the compound `CC(C)C[C@H](NC(=O)[C@H](C)NC(=O)COc1ccc2c(c1)Nc1ccccc1S2)C(=O)N[C@H]1CCOC1O` (some centres not stated), the result in experiment [1] and in experiment [5] was inactive. Further, in experiment [2], the Negative log of IC50 ratio (cellular/enzyme) came to 0.22. Besides, the values for the IC50 in experiment [3] and in experiment [4] were 25 nM and 15000 nM, respectively. Also, the result in experiment [6] was Active.
As to `Cc1cc(C(C)(C)C)c(O)c(C(C)(C)C)c1` [BUTYLATED HYDROXYTOLUENE], in experiment [7], 3250 nM corresponded to half-maximal inhibition (IC50).

A word on the IC50: it is the point on the concentration scale where inhibition reaches its midpoint. Read a high IC50 as weaker potency in that assay.
